Assay results: PMC3423956 (European journal of medicinal chemistry, 2009)

How the values were obtained:
[1] = Stability in solution; format: physicochemical; conditions: for conversion to ACV: water
Procedure, shortened: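 Test compound was diluted from a freshly made stock into water and into methanol. Half was kept at room temperature and half in the autosampler at 4°C. Samples were injected every 15 min for 2 hr, then hourly, daily and weekly. Analysis was LC-MS/MS on a C18 column (ammonium formate pH 3 or water / methanol gradient, 30°C, ESI+, SRM). Guanine-analog formation was quantified against parent-nucleoside and acyclovir calibrations (10–1000 nM).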

[2] = system: HCV subgenomic RNA replicon; test: Anti-HCV activity in Huh-7 cells with HCV subgenomic RNA replicon system; format: cell-based; conditions: Hepatitis C virus, Huh-7, read-out: Anti-HCV activity Huh-7 cells EC50, Huh-7 cells, HCV replicon
[3] = system: HSV-1 (strain F); test: HSV-1 plaque reduction assay in Vero cells; format: cell-based; conditions: Human alphaherpesvirus 1, Vero
[4] = system: herpes simplex virus (HSV); conditions: cited from earlier work

Compound	reversion to parent nucleoside (7 or 8) ([1]; after 3 weeks) [%]	EC50 [2] [µM]	other results
COc1ccc(-c2cn3c(=O)c4ncn([C@@H]5O[C@H](CO)[C@@H](O)[C@@]5(C)O)c4nc3[nH]2)cc1 [Compound 36, 3-(β-D-2-C-Methyl-ribofuranosyl)-3,9-dihydro-6-(4-methoxy-phenyl)-9-oxo-5H-imidazo-[1,2-a]purine]	30	< 10	–
Nc1nc2c(ncn2COCCO)c(=O)[nH]1 [ACV, acyclovir]	–	–	EC50 ([3]; read-out: Activity against HSV-1 EC50): 0.075 µM; EC90 ([3]; read-out: Activity against HSV-1 EC90): 0.7 µM
COc1ccc(-c2cn3c(=O)c4ncn([C@H]5C[C@H](N=[N+]=[N-])[C@@H](CO)O5)c4nc3[nH]2)cc1 [Compound 32, 3-(3-Azido-2,3-dideoxy-β-D-erythro-pentofuranosyl)-3,9-dihydro-6-(4-methoxyphenyl)-9-oxo-5H-imidazo-[1,2-a]purine]	60	–	–
COc1ccc(-c2cn3c(O)c4ncn(COCCO)c4nc3n2)cc1 [Compound 3, 6-(4-MeOPh)-TACV]	–	–	activity against herpes simplex virus (HSV) compared with parent [4]: as active as their parent congeners; conversion to ACV ([1]; after 3 weeks): 35%; conversion to ACV ([1]; after 4 days): 4%
C[C@@]1(O)[C@H](O)[C@@H](CO)O[C@H]1n1cnc2c(=O)n3cc(-c4cccs4)[nH]c3nc21 [Compound 39, 3-(β-D-2-C-Methyl-ribofuranosyl)-3,9-dihydro-6-(2-thienyl)-9-oxo-5H-imidazo-[1,2-a]purine]	60	< 10	–
